Test results reported in ChEMBL document CHEMBL3232815, “Synthesis and anticonvulsant activity of some new pyrazolo[3,4-b]pyrazines and related heterocycles” (2014).

Assays:
Format in all cases: functional
Settings in all cases: route intraperitoneal
Mus musculus [1] = experiment: Anticonvulsant activity in Swiss Webster mouse assessed as PTZ-induced clonic seizures at 10 mg/kg, ip pretreated 20 mins before PTZ challenge and measured 1 hr post PTZ challenge relative to control
Outline: (§1)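 Male adult Swiss–Webster mice, 22–30 g, 12 h light/dark cycle at 25 °C, food and water ad libitum. Compound 10 mg/kg ip (0.2% in corn oil), one group per compound (8 animals), 20 min before PTZ 75 mg/kg ip (1.5% in saline). Watched 1 h for seizure onset (min) and % animals convulsing; 24 h survival noted. Phenobarbital 30 mg/kg reference; p vs PTZ group.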

Mus musculus [2] = experiment: Anticonvulsant activity in Swiss Webster mouse assessed as PTZ-induced tonic seizures at 10 mg/kg, ip pretreated 20 mins before PTZ challenge and measured 1 hr post PTZ challenge relative to control; outline: as §1
Mus musculus [3] = experiment: Anticonvulsant activity in Swiss Webster mouse assessed as survivors level at 10 mg/kg, ip pretreated 20 mins before PTZ challenge and measured 24 hrs post PTZ challenge relative to control
Outline: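 Male adult Swiss–Webster mice (22–30 g), 8 per group. Compounds are given ip at 10 mg/kg (0.2% in corn oil) 20 min before PTZ 75 mg/kg ip (1.5% in saline), the minimal convulsive dose. Animals are watched for 1 h after PTZ. Survivors are counted at 24 h and expressed as % survivors against the PTZ-only control. Significance is tested at p<0.05 and p<0.01.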

Mus musculus [4] = experiment: Anticonvulsant activity in Swiss Webster mouse assessed as PTZ-induced clonic seizures at 30 mg/kg, ip pretreated 20 mins before PTZ challenge and measured 1 hr post PTZ challenge relative to control
Outline: (§2)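 Male adult Swiss–Webster mice (22–30 g), 8 per group, with a 12 h light/dark cycle at 25 °C. The reference drug phenobarbital sodium is given at 30 mg/kg ip 20 min before PTZ 75 mg/kg ip (1.5% solution in saline). Clonic and tonic seizure onset (min) and % animals convulsing are scored over 1 h. Survivors are counted at 24 h. Comparison is with the PTZ-only group.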

Mus musculus [5] = experiment: Anticonvulsant activity in Swiss Webster mouse assessed as PTZ-induced tonic seizures at 30 mg/kg, ip pretreated 20 mins before PTZ challenge and measured 1 hr post PTZ challenge relative to control; outline: as §2
Mus musculus [6] = experiment: Anticonvulsant activity in Swiss Webster mouse assessed as survivors level at 30 mg/kg, ip pretreated 20 mins before PTZ challenge and measured 24 hrs post PTZ challenge relative to control; outline: as §2

COc1ccc(C2SCC(=O)N2NC(=O)c2nc3c(C)nn(-c4ccccc4)c3nc2-c2ccccc2)cc1OC (stereo not given)
Activity (Mus musculus [1]): 87.5%
Activity (Mus musculus [2]): 0%
survival at 10 mg/kg (Mus musculus [3]): 100%

Cc1nn(-c2ccccc2)c2nc(-c3ccccc3)c(C(=O)NN3C(=O)CSC3c3ccccc3)nc12 (stereo not given)
Activity (Mus musculus [1]): 75%
Activity (Mus musculus [2]): 12.5%
survival at 10 mg/kg (Mus musculus [3]): 87.5%

Cc1nn(-c2ccccc2)c2nc(-c3ccccc3)c(-c3nn4cc(-c5ccccc5)nc4s3)nc12
Activity (Mus musculus [1]): 87.5%
Activity (Mus musculus [2]): 12.5%
survival at 10 mg/kg (Mus musculus [3]): 87.5%

Cc1nn(-c2ccccc2)c2nc(-c3ccccc3)c(C(=O)NN3C(=O)CSC3c3ccc([N+](=O)[O-])cc3)nc12 (stereo not given)
Activity (Mus musculus [1]): 87.5%
Activity (Mus musculus [2]): 25%
survival at 10 mg/kg (Mus musculus [3]): 75%

Cc1nn(-c2ccccc2)c2nc(-c3ccccc3)c(C(=O)NN3C(=O)CSC3c3ccc(Cl)cc3)nc12 (stereo not given)
Activity (Mus musculus [1]): 75%
Activity (Mus musculus [2]): 25%
survival at 10 mg/kg (Mus musculus [3]): 75%

Cc1nn(-c2ccccc2)c2nc(-c3ccccc3)c(C(=O)NN3C(=O)CSC34CCCC4)nc12
Activity (Mus musculus [1]): 100%
Activity (Mus musculus [2]): 25%
survival at 10 mg/kg (Mus musculus [3]): 75%

Cc1nn(-c2ccccc2)c2nc(-c3ccccc3)c(-c3nn4cc(-c5ccc(Br)cc5)nc4s3)nc12
Activity (Mus musculus [1]): 87.5%
Activity (Mus musculus [2]): 37.5%
survival at 10 mg/kg (Mus musculus [3]): 62.5%

Cc1nn(-c2ccccc2)c2nc(-c3ccccc3)c(C(=O)NN3C(=O)CSC3(C)C)nc12
Activity (Mus musculus [1]): 100%
Activity (Mus musculus [2]): 75%
survival at 10 mg/kg (Mus musculus [3]): 25%

Cc1nn(-c2ccccc2)c2nc(-c3ccccc3)c(C(=O)NN3C(=O)CSC34CCCCC4)nc12
Activity (Mus musculus [1]): 100%
Activity (Mus musculus [2]): 100%
survival at 10 mg/kg (Mus musculus [3]): 0%

CCC1(c2ccccc2)C(=O)N=C([O-])NC1=O.[Na+] (stereo not given) [PHENOBARBITAL SODIUM]
Activity (Mus musculus [4]): 0%
Activity (Mus musculus [5]): 0%
survival at 30 mg/kg (Mus musculus [6]): 100%
